Laboratory results reported in ChEMBL document CHEMBL1800034, “A synthetic 7,8-dihydroxyflavone derivative promotes neurogenesis and exhibits potent antidepressant effect” (J Med Chem, 2010).
Active and inactive are the calls of the source. The rule behind the calls is not given here.

Assays:
Mus musculus [1] = experiment: Agonist activity at TrkA in C57BL/6J mouse brain lysate assessed as TrkA phosphorylation at Y794 at 5 mg/kg, po administered for 21 days by immunoblotting; type: functional, organism-based; design: dose 5 mg/kg
Method in brief: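 Adult male C57BL/6J mice, 8 per group, dosed orally by gavage once daily for 21 days; saline was the vehicle. Brain lysates were immunoblotted with anti-p-TrkA 794 and anti-p-TrkB 817.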

Mus musculus [2] = experiment: Agonist activity at TrkB in C57BL/6J mouse brain assessed as TrkB 706 phosphorylation at 1 mg/kg, po after 4 hrs by immunoblotting; type: functional, organism-based; design: dose 1 mg/kg
Method in brief: (§1)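 C57BL/6J mice got a single oral dose of 1 mg/kg. Brains were collected at several time points, about 1 to 16 h after dosing. Lysates were immunoblotted for TrkB phosphorylation and for downstream Akt and MAPK phosphorylation.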

Mus musculus [3] = experiment: Toxicity in C57BL/6J mouse assessed as affect on complete blood count analysis at 5 mg/kg, po for 3 weeks; type: organism-based; design: dose 5 mg/kg, route oral; details: in vivo, 504 h
Method in brief: (§2)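 Mice were dosed orally at 5 mg/kg for 3 weeks, with saline-treated controls. Major organs were examined for pathological changes, and a complete blood count was done.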

[4] = molecular target: BDNF/NT-3 growth factors receptor (Rattus norvegicus) (UniProt Q63604); experiment: Agonist activity at TrkB in E16 rat embryonic cortical neurons assessed as inhibition of glutamate-induced caspase 3 activation at 50 to 500 nM after 30 mins followed by 16 hrs of 50 uM glutamate-challenge by ELISA; type: functional
Method in brief: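 Cortical neurons from E16 rat embryos were pretreated with the indicated compound concentrations for 30 min. They were then challenged with 50 µM glutamate for 16 h. Active caspase-3 in the lysates was measured by ELISA.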

Mus musculus [5] = experiment: Toxicity in C57BL/6J mouse assessed as pathological changes in spleen at 5 mg/kg, po for 3 weeks; type: organism-based; design: dose 5 mg/kg, route oral; details: in vivo, 504 h; method in brief: as §2
[6] = molecular target: BDNF/NT-3 growth factors receptor (Rattus norvegicus) (UniProt Q63604); experiment: Agonist activity at TrkB in E17 rat primary cortical neurons at 500 nM after 10 mins by immunoblotting; type: functional, cell-based; details: Cerebral cortex neuron
Method in brief: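 Rat primary cortical neurons were exposed to 500 nM compound for various times between 5 and 180 min. Lysates were immunoblotted for TrkB, Akt and MAPK phosphorylation.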

[7] = molecular target: BDNF/NT-3 growth factors receptor (Rattus norvegicus) (UniProt Q63604); experiment: Agonist activity at TrkB in E17 rat primary cortical neurons assessed as MAPK phosphorylation at 500 nM by ELISA; details: Cerebral cortex neuron
Mus musculus [8] = experiment: Toxicity in C57BL/6J mouse assessed as pathological changes in hippocampus at 5 mg/kg, po for 3 weeks; type: organism-based; design: dose 5 mg/kg, route oral; details: in vivo, 504 h; method in brief: as §2
Mus musculus [9] = experiment: Toxicity in C57BL/6J mouse assessed as pathological changes in kidney at 5 mg/kg, po for 3 weeks; type: organism-based; design: dose 5 mg/kg, route oral; details: in vivo, 504 h; method in brief: as §2
Mus musculus [10] = experiment: Antidepressant activity in C57BL/6J mouse assessed as decrease in immobility at 5 mg/kg, po administered for 21 days measured last 4 mins of total 6 mins observation time by forced swim test; type: functional, organism-based; design: dose 5 mg/kg
Method in brief: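 Male C57BL/6J mice, 2–3 months old, were gavaged with saline or compound at 5 mg/kg for 21 days. Mice were acclimated to the test room for 2 days. There was no pre-swim. Each mouse swam for 6 min in a 16 cm cylinder of water 14 cm deep at 24 °C. Immobility was scored blind over the last 4 min; mean ± SEM, ANOVA.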

HEK293 = experiment: Cytotoxicity against human HEK293 cells assessed as inhibition of cell proliferation at up to 50 uM by MTT assay; type: cell-based
Mus musculus [11] = experiment: Toxicity in C57BL/6J mouse assessed as pathological changes in muscle at 5 mg/kg, po for 3 weeks; type: organism-based, Muscle tissue; design: dose 5 mg/kg, route oral; details: in vivo, 504 h; method in brief: as §2
Mus musculus [12] = experiment: Agonist activity at TrkB in C57BL/6J mouse brain assessed as AKT phosphorylation at 1 mg/kg, po after 1 to 16 hrs by immunoblotting; type: functional, organism-based; design: dose 1 mg/kg; method in brief: as §1
Mus musculus [13] = experiment: Agonist activity at TrkB in C57BL/6J mouse brain assessed as TrkB 706 phosphorylation at 1 mg/kg, po at 1 hr by immunoblotting; type: functional, organism-based; design: dose 1 mg/kg; method in brief: as §1
[14] = molecular target: BDNF/NT-3 growth factors receptor (Rattus norvegicus) (UniProt Q63604); experiment: Agonist activity at TrkB in E17 rat primary rat cortical neurons assessed as AKT phosphorylation at Ser 473 at 10 to 50 nM after 15 mins by titration assay; type: functional
Method in brief: (§3)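 Primary cortical neurons were incubated with graded concentrations, starting at 10 nM, for 15 min. Phospho-Akt Ser473 was measured by sandwich ELISA on 20 µg of lysate. Data come from 2 replicated experiment sets, given as mean ± SEM. Comparisons used one-way ANOVA against control and Student's t-test between compounds.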

Mus musculus [15] = experiment: Toxicity in C57BL/6J mouse assessed as pathological changes in lungs at 5 mg/kg, po for 3 weeks; type: organism-based; design: dose 5 mg/kg, route oral; details: in vivo, 504 h; method in brief: as §2
[16] = molecular target: BDNF/NT-3 growth factors receptor (Rattus norvegicus) (UniProt Q63604); experiment: Agonist activity at TrkB in E17 rat primary cortical neurons assessed as AKT phosphorylation at S473 at 500 nM by ELISA; details: Cerebral cortex neuron
[17] = molecular target: BDNF/NT-3 growth factors receptor (Rattus norvegicus) (UniProt Q63604); experiment: Agonist activity at TrkB in E17 rat primary rat cortical neurons assessed as AKT phosphorylation at Ser 473 at 500 nM after 15 mins by ELISA; type: functional
Mus musculus [18] = experiment: Toxicity in C57BL/6J mouse assessed as pathological changes in brain cortex at 5 mg/kg, po for 3 weeks; type: organism-based; design: dose 5 mg/kg, route oral; details: in vivo, 504 h; method in brief: as §2
Mus musculus [19] = experiment: Agonist activity at TrkB in C57BL/6J mouse brain assessed as AKT phosphorylation at Ser473 at 1 mg/kg, po after 1 to 16 hrs by immunoblotting; type: functional, organism-based; design: dose 1 mg/kg; method in brief: as §1
Mus musculus [20] = experiment: Neuroprotective activity in TrkB F616A knock in mouse assessed as inhibition of kainic acid-induced caspase 3 activation in brain homogenates at 5 mg/kg, po administered 4 hrs prior to kainic acid challenge measured after 4 days by immunoblotting in presence of TrkB F616A inhibitor 1NMPP1; type: functional, organism-based; design: dose 5 mg/kg
Method in brief: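 TrkB F616A knock-in mice, 2–3 months old, were given 1NMPP1 at 25 µM in drinking water one day beforehand. They were then gavaged with compound at 5 mg/kg, followed 4 h later by kainic acid at 20 mg/kg. Brains were taken 4 days later, homogenized and ultracentrifuged. 40 µg of supernatant was immunoblotted.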

Mus musculus [21] = experiment: Toxicity in C57BL/6J mouse assessed as pathological changes in heart at 5 mg/kg, po for 3 weeks; type: organism-based; design: dose 5 mg/kg, route oral; details: in vivo, 504 h; method in brief: as §2
Mus musculus [22] = experiment: Agonist activity at TrkB in C57BL/6J mouse brain assessed as MAPK phosphorylation at 1 mg/kg, po after 1 to 16 hrs by immunoblotting; type: functional, organism-based; design: dose 1 mg/kg; method in brief: as §1
Mus musculus [23] = experiment: Induction of neurogenesis in C57BL/6J mouse hippocampus dentate gyrus assessed as progenitor cell proliferation at 5 mg/kg, po administered for 21 days by DAPI and BrdU staining based fluorescence microscopy; type: functional, organism-based; design: dose 5 mg/kg
Method in brief: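 Adult male C57BL/6J mice were gavaged at 5 mg/kg for 21 days and then given BrdU at 50 mg/kg i.p. Mice were perfused with 4% paraformaldehyde 2 h later. Paraffin sections had citrate antigen retrieval and 2 N HCl treatment, then were stained with anti-BrdU-FITC at 4 °C for 16 h and with DAPI. BrdU-positive cells in the dentate gyrus were counted by fluorescence microscopy.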

[24] = molecular target: BDNF/NT-3 growth factors receptor (Rattus norvegicus) (UniProt Q63604); experiment: Agonist activity at TrkB in E17 rat primary rat cortical neurons assessed as AKT phosphorylation at Ser 473 at 10 nM after 15 mins by titration assay; type: functional; method in brief: as §3

Chain of BDNF/NT-3 growth factors receptor (Rattus norvegicus) (Q63604 whole entry): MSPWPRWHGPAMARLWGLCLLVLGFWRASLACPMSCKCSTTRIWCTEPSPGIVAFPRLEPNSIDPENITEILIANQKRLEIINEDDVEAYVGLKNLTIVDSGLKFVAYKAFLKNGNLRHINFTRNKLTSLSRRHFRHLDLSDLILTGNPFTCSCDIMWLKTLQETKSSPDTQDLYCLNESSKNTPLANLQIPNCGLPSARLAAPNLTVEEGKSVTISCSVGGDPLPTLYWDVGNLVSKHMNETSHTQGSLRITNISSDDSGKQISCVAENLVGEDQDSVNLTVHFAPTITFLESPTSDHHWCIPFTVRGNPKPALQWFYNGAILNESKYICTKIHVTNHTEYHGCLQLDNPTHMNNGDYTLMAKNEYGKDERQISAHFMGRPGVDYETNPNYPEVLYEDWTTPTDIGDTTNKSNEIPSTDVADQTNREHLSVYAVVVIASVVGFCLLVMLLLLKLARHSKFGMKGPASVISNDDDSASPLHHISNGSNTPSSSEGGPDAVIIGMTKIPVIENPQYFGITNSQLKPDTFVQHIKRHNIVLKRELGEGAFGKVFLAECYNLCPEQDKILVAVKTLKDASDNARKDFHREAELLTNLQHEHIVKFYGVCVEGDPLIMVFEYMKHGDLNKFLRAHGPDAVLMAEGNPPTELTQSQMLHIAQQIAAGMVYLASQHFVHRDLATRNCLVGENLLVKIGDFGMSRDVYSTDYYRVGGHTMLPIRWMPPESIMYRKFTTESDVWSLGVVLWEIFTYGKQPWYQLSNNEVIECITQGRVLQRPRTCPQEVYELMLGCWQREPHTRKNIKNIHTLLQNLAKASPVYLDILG

## CN(C)c1ccc(-c2cc(=O)c3ccc(O)c(O)c3o2)cc1
Mus musculus [1]
  Activity: inactive
Mus musculus [2]
  Activity: Active
Mus musculus [3]
  Activity: Non-toxic
[4]
  Activity: Active
Mus musculus [5]
  Activity: Non-toxic
[6]
  Activity: Active
[7]
  Activity: Active
Mus musculus [8]
  Activity: Non-toxic
Mus musculus [9]
  Activity: Non-toxic
Mus musculus [10]
  Activity: Active
HEK293
  Activity: Non-toxic
Mus musculus [11]
  Activity: Non-toxic
Mus musculus [12]
  Activity: Active
Mus musculus [13]
  Activity: Active
[14]
  Activity: Active
Mus musculus [15]
  Activity: Non-toxic
[16]
  Activity: Active
[17]
  Activity: Active
Mus musculus [18]
  Activity: Non-toxic
Mus musculus [19]
  Activity: Active
Mus musculus [20]
  inhibition: inactive
Mus musculus [21]
  Activity: Non-toxic
Mus musculus [22]
  Activity: Active
Mus musculus [23]
  Activity: Active
[24]
  Activity: Active
